Laboratory results from ChEMBL document CHEMBL3124806, “Imidazopyridine-fused [1,3]-diazepinones: synthesis and antiproliferative activity” (Eur J Med Chem, 2014).

What was measured:
[1] = tested on: MDA-MB-435; experiment: Cytotoxicity against human MDA-MB-435 cells assessed as cell growth at 10 uM after 48 hrs by SRB assay relative to untreated control; type: functional; conditions: MDA-MB-435, 48 h, read-out: Activity
In short: (§1)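 NCI-60 one-dose screen: each agent added at 10 µM, cultures incubated 48 h. Endpoint by sulforhodamine B protein-binding dye read spectrophotometrically; growth expressed as percent of untreated control cells.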

[2] = tested on: RPMI-8226; experiment: Cytotoxicity against human RPMI8226 cells assessed as cell growth at 10 uM after 48 hrs by SRB assay relative to untreated control; type: functional; conditions: RPMI-8226, 48 h, read-out: Activity; in short: as §1
[3] = Cytotoxicity against human Hs578T cells assessed as cell growth at 10 uM after 48 hrs by SRB assay relative to untreated control; type: functional; conditions: Hs-578T, read-out: Activity
In short: (§2)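 NCI-60 panel screen at a single concentration of 10 μM with 48 h incubation. Cell density measured by sulforhodamine B protein-binding dye and read spectrophotometrically. Growth expressed as percent of untreated control cells.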

[4] = organism: Ovis aries; experiment: Inhibition of sheep brain tubulin polymerization at 100 uM after 40 mins by DAPI staining-based fluorescence assay
In short: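 Microtubular protein was purified from sheep brain by two assembly/disassembly cycles (37 °C/0 °C) in MES buffer (100 mM MES pH 6.6, 1 mM EGTA, 0.5 mM MgCl₂). Compound in DMSO was added to 10 µM tubulin with 10 µM DAPI and incubated 40 min at RT. GTP (1 mM) was then added, and assembly was followed by DAPI fluorescence at 37 °C.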

[5] = tested on: M14; experiment: Cytotoxicity against human M14 cells assessed as cell growth at 10 uM after 48 hrs by SRB assay relative to untreated control; type: functional; conditions: M14, 48 h, read-out: Activity; in short: as §2
[6] = tested on: IGROV-1; experiment: Cytotoxicity against human IGROV1 cells assessed as cell growth at 10 uM after 48 hrs by SRB assay relative to untreated control; type: functional; conditions: IGROV-1, 48 h, read-out: Activity; in short: as §2
[7] = tested on: A498; experiment: Cytotoxicity against human A498 cells assessed as cell growth at 10 uM after 48 hrs by SRB assay relative to untreated control; type: functional; conditions: A498, 48 h, read-out: Activity; in short: as §2
[8] = tested on: T47D; experiment: Cytotoxicity against human T47D cells assessed as cell growth at 10 uM after 48 hrs by SRB assay relative to untreated control; type: functional; conditions: read-out: Activity
In short: (§3)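 NCI-60 single-dose screen. Compounds were added to the cultures at 10 μM and incubated for 48 h. The end point was sulforhodamine B protein staining read spectrophotometrically. Growth is reported as percent of untreated control cells.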

[9] = tested on: SK-MEL-28; experiment: Cytotoxicity against human SK-MEL-28 cells assessed as cell growth at 10 uM after 48 hrs by SRB assay relative to untreated control; type: functional; conditions: SK-MEL-28, 48 h, read-out: Activity; in short: as §3
[10] = tested on: NCI-H23; experiment: Cytotoxicity against human NCI-H23 cells assessed as cell growth at 10 uM after 48 hrs by SRB assay relative to untreated control; type: functional; conditions: NCI-H23, 48 h, read-out: Activity; in short: as §1
[11] = tested on: SN12C; experiment: Cytotoxicity against human SN12C cells assessed as cell growth at 10 uM after 48 hrs by SRB assay relative to untreated control; type: functional; conditions: read-out: Activity; in short: as §3
[12] = tested on: SK-MEL-2; experiment: Cytotoxicity against human SK-MEL-2 cells assessed as cell growth at 10 uM after 48 hrs by SRB assay relative to untreated control; type: functional; conditions: SK-MEL-2, 48 h, read-out: Activity; in short: as §1
[13] = tested on: HCC 2998; experiment: Cytotoxicity against human HCC2998 cells assessed as cell growth at 10 uM after 48 hrs by SRB assay relative to untreated control; type: functional; conditions: HCC 2998, 48 h, read-out: Activity; in short: as §2
[14] = tested on: CCRF-CEM; experiment: Cytotoxicity against human CCRF-CEM cells assessed as cell growth at 10 uM after 48 hrs by SRB assay relative to untreated control; type: functional; conditions: read-out: Activity; in short: as §2
[15] = tested on: SK-OV-3; experiment: Cytotoxicity against human SKOV3 cells assessed as cell growth at 10 uM after 48 hrs by SRB assay relative to untreated control; type: functional; conditions: SK-OV-3, 48 h, read-out: Activity; in short: as §3
[16] = tested on: HCT-116; experiment: Cytotoxicity against human HCT116 cells assessed as cell growth at 10 uM after 48 hrs by SRB assay relative to untreated control; type: functional; conditions: HCT-116, 48 h, read-out: Activity; in short: as §2
[17] = tested on: HL-60(TB); experiment: Cytotoxicity against human HL-60(TB) cells assessed as cell growth at 10 uM after 48 hrs by SRB assay relative to untreated control; type: functional; conditions: HL-60, 48 h, read-out: Activity
In short: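 NCI-60 human tumour cell line panel; a single 10 µM concentration was added to the cultures and incubated 48 h. Endpoint was sulforhodamine B protein-binding dye read spectrophotometrically, with growth reported as percent of untreated control cells.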

[18] = tested on: HOP-62; experiment: Cytotoxicity against human HOP62 cells assessed as cell growth at 10 uM after 48 hrs by SRB assay relative to untreated control; type: functional; conditions: HOP-62, 48 h, read-out: Activity; in short: as §2
[19] = tested on: A549; experiment: Cytotoxicity against human A549 cells assessed as cell growth at 10 uM after 48 hrs by SRB assay relative to untreated control; type: functional; conditions: A549, 48 h, read-out: Activity; in short: as §2
[20] = tested on: SF-268; experiment: Cytotoxicity against human SF268 cells assessed as cell growth at 10 uM after 48 hrs by SRB assay relative to untreated control; type: functional; conditions: SF-268, 48 h, read-out: Activity; in short: as §1
[21] = tested on: SF-539; experiment: Cytotoxicity against human SF539 cells assessed as cell growth at 10 uM after 48 hrs by SRB assay relative to untreated control; type: functional; conditions: SF-539, 48 h, read-out: Activity; in short: as §1
[22] = tested on: TK-10; experiment: Cytotoxicity against human TK10 cells assessed as cell growth at 10 uM after 48 hrs by SRB assay relative to untreated control; type: functional; conditions: TK-10, 48 h, read-out: Activity; in short: as §3
[23] = tested on: HOP-92; experiment: Cytotoxicity against human HOP92 cells assessed as cell growth at 10 uM after 48 hrs by SRB assay relative to untreated control; type: functional; conditions: HOP-92, 48 h, read-out: Activity; in short: as §2
[24] = tested on: SK-MEL-5; experiment: Cytotoxicity against human SK-MEL-5 cells assessed as cell growth at 10 uM after 48 hrs by SRB assay relative to untreated control; type: functional; conditions: SK-MEL-5, 48 h, read-out: Activity; in short: as §3
[25] = tested on: Malme-3M; experiment: Cytotoxicity against human MALME-3M cells assessed as cell growth at 10 uM after 48 hrs by SRB assay relative to untreated control; type: functional; conditions: read-out: Activity; in short: as §2
[26] = Cytotoxicity against human OVCAR4 cells assessed as cell growth at 10 uM after 48 hrs by SRB assay relative to untreated control; type: functional; conditions: OVCAR-4, 48 h, read-out: Activity; in short: as §1
[27] = tested on: DU-145; experiment: Cytotoxicity against human DU145 cells assessed as cell growth at 10 uM after 48 hrs by SRB assay relative to untreated control; type: functional; conditions: DU-145, 48 h, read-out: Activity; in short: as §2
[28] = Cytotoxicity against human NCI-ADR-RES cells assessed as cell growth at 10 uM after 48 hrs by SRB assay relative to untreated control; type: functional; conditions: read-out: Activity; in short: as §1
[29] = tested on: SF-295; experiment: Cytotoxicity against human SF295 cells assessed as cell growth at 10 uM after 48 hrs by SRB assay relative to untreated control; type: functional; conditions: SF-295, 48 h, read-out: Activity; in short: as §1

SMILES: C[C@@H]1NC(c2ccccc2)=Nc2nc3ccccn3c2C1=O
- growth at 10 µM [1]: 91.6%
- growth at 10 µM [2]: 85.7%
- growth at 10 µM [3]: 93.8%
- inhibition [4]: 7%
- growth at 10 µM [5]: 99.8%
- growth at 10 µM [6]: 88.2%
- growth at 10 µM [7]: 84.6%
- growth at 10 µM [8]: 92.8%
- growth at 10 µM [9]: 113%
- growth at 10 µM [10]: 91.9%
- growth at 10 µM [11]: 112%
- growth at 10 µM [12]: 110%
- growth at 10 µM [13]: 90.9%
- growth at 10 µM [14]: 104%
- growth at 10 µM [15]: 101%
- growth at 10 µM [16]: 98.4%
- growth at 10 µM [17]: 135%
- growth at 10 µM [18]: 102%
- growth at 10 µM [19]: 103%
- growth at 10 µM [20]: 103%
- growth at 10 µM [21]: 108%
- growth at 10 µM [22]: 135%
- growth at 10 µM [23]: 75.5%
- growth at 10 µM [24]: 99.2%
- growth at 10 µM [25]: 99.5%
- growth at 10 µM [26]: 103%
- growth at 10 µM [27]: 116%
- growth at 10 µM [28]: 97.4%
- growth at 10 µM [29]: 89%

SMILES: COc1ccc(C2=Nc3nc4ccccn4c3C(=O)[C@H](C)N2)cc1
- growth at 10 µM [1]: 90.2%
- growth at 10 µM [2]: 88.5%
- growth at 10 µM [3]: 98.3%
- inhibition [4]: 20%
- growth at 10 µM [5]: 95.4%
- growth at 10 µM [6]: 89.3%
- growth at 10 µM [7]: 105%
- growth at 10 µM [8]: 97%
- growth at 10 µM [9]: 105%
- growth at 10 µM [10]: 93.5%
- growth at 10 µM [11]: 97.7%
- growth at 10 µM [12]: 83.4%
- growth at 10 µM [13]: 97.8%
- growth at 10 µM [14]: 91.7%
- growth at 10 µM [15]: 94.7%
- growth at 10 µM [16]: 95.9%
- growth at 10 µM [17]: 90.6%
- growth at 10 µM [18]: 80.4%
- growth at 10 µM [19]: 106%
- growth at 10 µM [20]: 104%
- growth at 10 µM [21]: 97.3%
- growth at 10 µM [22]: 99.2%
- growth at 10 µM [23]: 72.5%
- growth at 10 µM [24]: 100%
- growth at 10 µM [25]: 94.3%
- growth at 10 µM [26]: 98.4%
- growth at 10 µM [27]: 113%
- growth at 10 µM [28]: 96.5%
- growth at 10 µM [29]: 98.2%
